This is an account of results in ChEMBL document CHEMBL4680082 (J Med Chem, 2016).

Where “and” joins values, the source holds several entries; their conditions need not be identical. Identical values can stand only once. Calls of active or inactive are those of the source. The calls are words filed in the database; no cut-off is given here.

For test [1], the target named is T1, 5-hydroxytryptamine receptor 2C (Homo sapiens) (UniProt P28335).
T1 sequence (whole entry): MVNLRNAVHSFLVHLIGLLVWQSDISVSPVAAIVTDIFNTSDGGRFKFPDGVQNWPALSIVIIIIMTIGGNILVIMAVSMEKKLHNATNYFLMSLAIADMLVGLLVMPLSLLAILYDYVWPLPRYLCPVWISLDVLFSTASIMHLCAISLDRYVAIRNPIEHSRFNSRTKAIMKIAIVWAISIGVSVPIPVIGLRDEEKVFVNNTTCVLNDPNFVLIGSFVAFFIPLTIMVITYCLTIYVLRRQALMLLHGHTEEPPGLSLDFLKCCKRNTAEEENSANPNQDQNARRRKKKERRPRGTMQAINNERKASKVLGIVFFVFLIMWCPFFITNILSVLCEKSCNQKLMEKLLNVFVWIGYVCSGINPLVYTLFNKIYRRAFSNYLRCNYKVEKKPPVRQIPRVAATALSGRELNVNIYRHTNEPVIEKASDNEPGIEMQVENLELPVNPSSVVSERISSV
Description: Agonist activity at human 5-HT2C INI receptor expressed in human Flp-In-293 cells assessed as increase in [3H]myo-inositol accumulation at 1 uM after 90 mins. The format is functional, cell-based. The note with it: filed as partial agonist. An outline of the steps: (§1)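 PI hydrolysis: Flp-In-293 5-HT2C INI cells, 25,000/well, labelled 16-18 h with [3H]-myo-inositol (2 µCi/well) in inositol-free DMEM, washed. Drug (1 µM) in HBSS/HEPES pH 7.4 buffer for the indicated times (5 min to 40 h). LiCl (15 mM final) added 2 h before lysis with cold 50 mM formic acid at 4 °C overnight. [3H]-inositol phosphates captured on yttrium silicate beads and counted as CPM.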

For test [2], the target named is T2, 5-hydroxytryptamine receptor 2C (Homo sapiens, UniProt P28335).
T2 sequence (P28335 whole entry): T1 sequence (whole entry)
Description: Agonist activity at human 5-HT2C INI receptor expressed in human HEK293 cells assessed as induction of beta-arrestin-2 recruitment incubated for 20 hrs by Tango assay. The format is cell-based. An outline of the steps:
(§2)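 Tango assay in HTLA cells (HEK line expressing TEV-fused β-arrestin-2 and tTA-driven luciferase) transfected with 5-HT2C INI–tTA fusion carrying a TEV site. Cells were stimulated with the same dilutions used for FLIPR, 20 h at 37 °C and 5% CO2, then lysed with Bright-Glo for 20 min at room temperature and read by luminescence. Data normalized to % 5-HT and fitted sigmoidally; n = 3 in triplicate. Bias from log(Emax/EC50).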
On the technique in general: Activated receptors often draw arrestin, which recruitment assays turn into a signal.

The target of test [3] is T1, 5-hydroxytryptamine receptor 2C (Homo sapiens). Description: Induction of Gq-mediated receptor desensitization at human 5-HT2C INI receptor expressed in human Flp-In-293 cells assessed as reduction in Emax for additional 5-HT-stimulated calcium flux at <1 uM pre-incubated for 30 mins followed by drug wash out (3 times) by Fluo-4 direct dye based FLIPR assay. The class given is functional, cell-based. As to conditions: dose microM <1, time 30.0 min.

In test [4] the target is T3, 5-hydroxytryptamine receptor 2A (Homo sapiens, UniProt P28223).
T3 sequence (P28223 whole entry): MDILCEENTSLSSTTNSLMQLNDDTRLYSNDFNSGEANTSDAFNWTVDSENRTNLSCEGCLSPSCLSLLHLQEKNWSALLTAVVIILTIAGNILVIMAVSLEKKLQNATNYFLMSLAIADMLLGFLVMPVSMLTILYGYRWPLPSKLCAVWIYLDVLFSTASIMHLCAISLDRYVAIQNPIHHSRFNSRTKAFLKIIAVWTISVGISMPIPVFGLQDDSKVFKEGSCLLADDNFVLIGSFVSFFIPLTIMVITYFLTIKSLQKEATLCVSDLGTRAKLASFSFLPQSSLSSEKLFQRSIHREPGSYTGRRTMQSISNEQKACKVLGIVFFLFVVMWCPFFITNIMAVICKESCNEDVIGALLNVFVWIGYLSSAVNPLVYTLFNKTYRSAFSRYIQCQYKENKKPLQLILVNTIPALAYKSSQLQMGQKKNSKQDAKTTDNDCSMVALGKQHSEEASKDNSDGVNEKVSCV
In test [5] the target is T1, 5-hydroxytryptamine receptor 2C (Homo sapiens). Description: Agonist activity at human 5-HT2C INI receptor expressed in human HEK293 cells assessed as induction of beta-arrestin-2 recruitment incubated for 20 hrs by Tango assay relative to 5HT. The class given is cell-based. The method in brief:
as §2

Test [6] has the same target. Description: Agonist activity at human 5-HT2C INI receptor expressed in human Flp-In-293 cells assessed as increase in [3H]myo-inositol accumulation at 1 uM after 30 hrs. The format is functional, cell-based. The note with it: filed as partial agonist. An outline of the steps: as §1
For test [7] the target is unchanged. Description: Agonist activity at human 5-HT2C INI receptor expressed in human Flp-In-293 cells assessed as increase in [3H]myo-inositol accumulation at 1 uM measured up to 5 hrs. The format is functional, cell-based. The note with it: filed as partial agonist, time hrs <=5. An outline of the steps:
as §1

For test [8] the target is unchanged. Description: Induction of Gq-mediated receptor desensitization at human 5-HT2C INI receptor expressed in human Flp-In-293 cells assessed as reduction in Emax for [3H]myo-inositol accumulation at 1 uM after 20 hrs. The note with it: filed as partial agonist. The class given is functional, cell-based. An outline of the steps: as §1
Test [9] concerns the target T2, 5-hydroxytryptamine receptor 2C.
Test [10] has the same target. Description: Agonist activity at human 5-HT2C INI receptor expressed in human Flp-In-293 cells assessed as induction of calcium flux incubated for 1 hr by Fluo-4 direct dye based FLIPR assay. The format is functional, cell-based. The method in brief:
(§3)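 Calcium flux in Flp-In-293 cells stably expressing the human 5-HT2C INI isoform, Fluo-4 Direct loading for 1 h at 37 °C. Drug dilutions identical to those in the parallel Tango assay, 300 s read at 1 read/s, normalized to % 5-HT. Triplicate, mean ± SEM (n = 3). Bias factors were calculated from change in relative activity, log(Emax/EC50).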
Background: Calcium flux is commonly read through the fluorescence of an indicator in the cells.

In test [11] the target is T4, 5-hydroxytryptamine receptor 2B (Homo sapiens, UniProt P41595). Description: Agonist activity at human 5-HT2B receptor expressed in human Flp-In-293 cells assessed as induction of calcium flux incubated for 1 hr by Fluo-4 direct dye based FLIPR assay relative to 5-HT. The format is functional, cell-based. The note with it: filed as agonist.
T4 sequence (P41595 whole entry): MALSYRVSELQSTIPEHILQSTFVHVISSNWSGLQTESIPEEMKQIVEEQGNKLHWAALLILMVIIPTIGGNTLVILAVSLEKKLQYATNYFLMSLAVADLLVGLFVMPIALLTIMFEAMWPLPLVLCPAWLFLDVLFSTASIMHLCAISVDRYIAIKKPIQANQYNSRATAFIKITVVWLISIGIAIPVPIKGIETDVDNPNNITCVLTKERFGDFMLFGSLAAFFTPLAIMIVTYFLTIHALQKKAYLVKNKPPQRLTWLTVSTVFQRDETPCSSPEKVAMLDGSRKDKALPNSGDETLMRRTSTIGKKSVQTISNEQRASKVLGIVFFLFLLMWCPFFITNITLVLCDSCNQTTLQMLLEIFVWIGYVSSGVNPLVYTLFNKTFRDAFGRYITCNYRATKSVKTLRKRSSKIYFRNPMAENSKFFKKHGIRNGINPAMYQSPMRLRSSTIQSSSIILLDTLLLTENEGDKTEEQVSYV
For test [12], the target named is T1, 5-hydroxytryptamine receptor 2C (Homo sapiens). Description: Agonist activity at human 5-HT2C INI receptor expressed in human Flp-In-293 cells assessed as induction of calcium flux incubated for 1 hr by Fluo-4 direct dye based FLIPR assay relative to 5-HT. The class given is functional, cell-based. An outline of the steps: as §3
For test [13], the target named is T3, 5-hydroxytryptamine receptor 2A. Description: Agonist activity at human 5-HT2A receptor expressed in human Flp-In-293 cells assessed as induction of calcium flux incubated for 1 hr by Fluo-4 direct dye based FLIPR assay relative to 5-HT. The format is functional, cell-based. The note with it: filed as agonist.
Test [14] addresses T4, 5-hydroxytryptamine receptor 2B.
In test [15] the target is T1, 5-hydroxytryptamine receptor 2C (Homo sapiens). Description: Agonist activity at human 5-HT2C INI receptor expressed in human Flp-In-293 cells assessed as increase in [3H]myo-inositol accumulation at 1 uM after 5 mins. The format is functional, cell-based. The note with it: filed as partial agonist. An outline of the steps: as §1
Test [16] shares this target. Description: Agonist activity at human 5-HT2C receptor expressed in human Flp-In-293 cells assessed as induction of calcium flux incubated for 1 hr by Fluo-4 direct dye based FLIPR assay relative to 5-HT. The format is functional, cell-based.
Test [17] shares this target. Description: Bias factor, ratio of log(Emax/EC50) of lorcaserin to test compound for agonist activity at human 5-HT2C INI receptor expressed in human HEK293 cells assessed as induction of beta-arrestin-2 recruitment incubated for 20 hrs by Tango assay. The class given is cell-based. The method in brief: as §2
For test [18] the target is unchanged. Description: Agonist activity at human 5-HT2C INI receptor expressed in human HEK293 cells assessed as induction of beta-arrestin-2 recruitment by measuring log (Emax/EC50) incubated for 20 hrs by Tango assay relative to 5HT. The format is cell-based. An outline of the steps:
as §2

For test [19] the target is unchanged. Description: Agonist activity at human 5-HT2C INI receptor expressed in human Flp-In-293 cells assessed as induction of calcium flux by measuring log (Emax/EC50) incubated for 1 hr by Fluo-4 direct dye based FLIPR assay. The class given is functional, cell-based. An outline of the steps:
as §3

Test [20] has the same target. Description: Bias factor, ratio of log(Emax/EC50) of lorcaserin to test compound for agonist activity at human 5-HT2C INI receptor expressed in human Flp-In-293 cells assessed as induction of calcium flux incubated for 1 hr by Fluo-4 direct dye based FLIPR assay. The format is functional, cell-based. The method in brief:
as §3

`NC[C@H]1C[C@@H]1c1c(OCCF)ccc2occc12`: the outcome in test [1], in test [7], in [8] and in [15] was Active. Further, the EC50 in test [2] (read-out: EC50) was 25 nM; in [4], 22 nM; in test [9], 0.603 nM and 0.59 nM; in test [10], 1.2 nM; in test [14], 46 nM. Further, the result in test [3] was inactive. For the same compound, the Emax – broadly, the size of the effect at its maximum, as opposed to the concentration needed – in test [5] was 28%; in test [11], 103%; in test [12] (filed as partial agonist) it was 94%; in test [13] it was 98%; in [16] (filed as partial agonist), 97%. Also, the Activity result in [6] was “Dose-dependent effect”.
For `C=CCOc1ccc2oc(CC)cc2c1[C@H]1C[C@@H]1CN`, the EC50 in test [2] (read-out: EC50) came out at 30 nM; in test [9], 23 nM; in test [10] it was 25 nM; in test [14], 433 nM.
With `NC[C@H]1C[C@@H]1c1c(OCCF)ccc2c1CCO2`, the EC50 in [2] (read-out: EC50) was 318 nM; in [2] (read-out: pEC50 (converted)), 324 nM; in test [4], 2320 nM; in test [9] it was 73 nM; in test [10] it was 41 nM. The Emax in test [5] (filed as agonist) was determined as 42%; in test [12] (filed as agonist) it was 93%; in test [13], 63%; in test [16] (filed as agonist), 76%.
`C=CCOc1ccc2occc2c1[C@H]1C[C@@H]1CN`: the EC50 worked out at 20 nM in [2] (read-out: EC50); 213 nM in test [4]; 5.3 nM in test [9]; 8.7 nM in test [10]; 348 nM in test [14]. Further, the Emax turned out to be 25% in test [5], 92% in [12] (filed as agonist) and 103% in test [16] (filed as agonist).
In the case of `C[C@H](N)Cn1ccc2cc(F)c(Cl)cc21`, the Ratio in test [17] is 3.3; in test [20], 0.3. The EC50 was 10 nM in test [2] (read-out: EC50), 10.7 nM in test [2] (read-out: pEC50 (converted)) and 2.2 nM in test [10]. The log(ratio) in test [18] was 7.94; in [19] it was 8.65. In addition, the results for the Emax in test [5] (filed as agonist) and in [12] (filed as agonist) were 87% and 99%, respectively.
`CCc1cc2c([C@H]3C[C@@H]3CN)c(OCCF)ccc2o1`: the EC50 in [2] (read-out: EC50) is 96 nM; in test [4], 2210 nM; in test [9], 11 nM; in [10] it was 22 nM; in test [14] it was 550 nM. Moreover, the values for the Emax in test [5] (filed as agonist), in [12] (filed as agonist) and in [16] (filed as agonist) were 50%, 93% and 106%, respectively.
Turning to `C=CCOc1ccc2c(c1[C@H]1C[C@@H]1CN)CCO2`, the EC50 in [2] (read-out: EC50) worked out at 267 nM; in test [4], 618 nM; in test [9], 11 nM; in [10] it was 26 nM; in [14], 258 nM. Moreover, the Emax in [5] amounted to 35%; in [12] (filed as agonist) it was 93%; in [16] (filed as agonist), 101%.
